These results are taken from ChEMBL document CHEMBL4834423, “Discovery of AG-270, a First-in-Class Oral MAT2A Inhibitor for the Treatment of Tumors with Homozygous MTAP Deletion” (J Med Chem, 2021).

The nature of data set [1]: Solubility of compound at pH 2. In kind it is physicochemical. Particulars: buffer.
The nature of data set [2]: Solubility of compound at pH 7.4. In kind it is physicochemical. Particulars: buffer.
Data set [3] is described as follows: Protein binding in monkey plasma assessed as unbound fraction. In kind it is ADME, cell-free, Macaca mulatta. The conditions noted are these: rhesus monkey.
Data set [4] in a line: Protein binding in rat plasma assessed as unbound fraction. In kind it is ADME, cell-free.
A short description of data set [5]: Protein binding in mouse plasma assessed as unbound fraction. The data set is classed as ADME, cell-free.
Data set [6] can be described thus: Oral bioavailability in monkey at 5 mg/kg. In kind it is ADME, organism-based, Macaca mulatta. Particulars: rhesus monkey, in vivo.
Data set [7] deals with T1, Solute carrier organic anion transporter family member 1B1 (Homo sapiens, UniProt Q9Y6L6).
T1 sequence (Q9Y6L6 whole entry): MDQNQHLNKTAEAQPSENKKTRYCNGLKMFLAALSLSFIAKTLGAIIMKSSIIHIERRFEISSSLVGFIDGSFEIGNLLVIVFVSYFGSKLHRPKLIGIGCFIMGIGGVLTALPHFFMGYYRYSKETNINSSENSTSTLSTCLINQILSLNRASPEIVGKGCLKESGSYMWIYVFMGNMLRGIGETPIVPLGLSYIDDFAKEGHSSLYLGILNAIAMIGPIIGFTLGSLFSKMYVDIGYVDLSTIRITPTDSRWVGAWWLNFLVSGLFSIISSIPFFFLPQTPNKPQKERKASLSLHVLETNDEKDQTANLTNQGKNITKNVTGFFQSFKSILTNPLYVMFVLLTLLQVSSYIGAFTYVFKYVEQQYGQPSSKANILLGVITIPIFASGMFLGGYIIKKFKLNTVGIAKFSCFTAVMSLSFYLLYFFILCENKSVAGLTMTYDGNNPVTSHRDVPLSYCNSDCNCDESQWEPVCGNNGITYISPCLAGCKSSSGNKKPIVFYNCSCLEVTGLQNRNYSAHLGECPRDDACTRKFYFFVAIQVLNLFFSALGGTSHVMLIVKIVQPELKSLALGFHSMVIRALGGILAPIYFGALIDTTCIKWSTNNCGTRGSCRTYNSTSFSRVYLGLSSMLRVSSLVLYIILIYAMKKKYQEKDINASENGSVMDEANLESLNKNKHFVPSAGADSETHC
Put plainly: Inhibition of OATP1B1 (unknown origin). In kind it is ADME.

In a further data set the target is Cytochrome P450 3A4 (Homo sapiens, UniProt P08684). The data set is described as follows: Inhibition of CYP3A4 (unknown origin). The data set is classed as ADME.
The target of data set [8] is T2, Cytochrome P450 2C19 (Homo sapiens, UniProt P33261). Put plainly: Inhibition of CYP2C19 (unknown origin). In kind it is ADME.
The target in data set [9] is T3, Cytochrome P450 2D6 (Homo sapiens, UniProt P10635). The data set is described as follows: Inhibition of CYP2D6 (unknown origin). The data set is classed as ADME.
The target of another data set is T4, Cytochrome P450 2B6 (Homo sapiens, UniProt P20813).
T4 sequence (P20813 whole entry): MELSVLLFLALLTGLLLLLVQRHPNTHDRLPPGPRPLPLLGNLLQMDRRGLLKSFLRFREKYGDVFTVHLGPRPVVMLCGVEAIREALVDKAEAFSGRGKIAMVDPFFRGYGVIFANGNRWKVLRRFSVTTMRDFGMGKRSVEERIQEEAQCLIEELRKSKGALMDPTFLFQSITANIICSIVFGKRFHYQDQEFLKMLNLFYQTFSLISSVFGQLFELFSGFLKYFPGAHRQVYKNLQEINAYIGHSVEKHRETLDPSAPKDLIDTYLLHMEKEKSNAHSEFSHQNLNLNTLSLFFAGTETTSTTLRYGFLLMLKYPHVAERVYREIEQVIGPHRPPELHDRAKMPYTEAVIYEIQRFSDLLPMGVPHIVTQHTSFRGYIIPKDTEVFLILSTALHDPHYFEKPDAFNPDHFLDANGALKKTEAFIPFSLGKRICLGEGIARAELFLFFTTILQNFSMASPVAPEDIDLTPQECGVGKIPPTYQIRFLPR
The data set is described as follows: Inhibition of CYP2B6 (unknown origin) assessed as inactivation relative to control. In kind it is ADME.

The next data set deals with Cytochrome P450 2C9 (Homo sapiens, UniProt P11712). The data set is described as follows: Inhibition of CYP2C9 (unknown origin) assessed as inactivation relative to control. The data set is classed as ADME.
Data set [10] has as its target T2, Cytochrome P450 2C19. Put plainly: Inhibition of CYP2C19 (unknown origin) assessed as inactivation relative to control. In kind it is ADME.
Data set [11] addresses T3, Cytochrome P450 2D6. The data set is described as follows: Inhibition of CYP2D6 (unknown origin) assessed as inactivation relative to control. The data set is classed as ADME.
Data set [12] deals with KP-4. Put plainly: Anticancer activity in MTAP-null human KP-4 cells xenografted mouse model assessed as tumor growth inhibition at 30 mg/kg, po qd treated for 38 days relative to control. The data set is classed as functional. Particulars: KP-4, po, 912 h, time 38 day, read-out: TGI. In a few lines:
(§1)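 Subcutaneous KP4 MTAP-null xenograft mice, 12 per arm (60 animals), dosed orally once daily on days 24−38 at 10−200 mg/kg. Tumor SAM levels and plasma compound exposure were monitored; plasma sampled up to 24 h after the last dose. Mean tumor volume and body weight change were tracked; error bars are SEM.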
Background: In xenograft studies the graft and the host belong to different species.

The test system of data set [13] is KP-4. The data set is described as follows: Anticancer activity in MTAP-null human KP-4 cells xenografted mouse model assessed as inhibition of SAM production at 10 mg/kg, po qd treated for 38 days relative to control. The data set is classed as functional. Particulars: KP-4, po, 912 h, time 38 day. Put shortly: as §1
Data set [14] concerns KP-4. The data set is described as follows: Anticancer activity in MTAP-null human KP-4 cells xenografted mouse model assessed as inhibition of SAM production at 30 mg/kg, po qd treated for 38 days relative to control. The data set is classed as functional. The conditions noted are these: KP-4, po, 912 h, time 38 day. In a few lines: as §1
Data set [15] has as its system KP-4. Put plainly: Anticancer activity in MTAP-null human KP-4 cells xenografted mouse model assessed as inhibition of SAM production at 200 mg/kg, po qd treated for 38 days relative to control. In kind it is functional. Particulars: KP-4, po, 912 h, time 38 day. In a few lines:
as §1

Data set [16] can be described thus: Toxicity in MTAP-null human KP-4 cells xenografted mouse model assessed as body weight change at 10 to 200 mg/kg, po qd treated for 38 days. Particulars: in vivo, 912 h, dose 10-200 mg/kg, time 38 day. The data set is classed as organism-based. In a few lines:
as §1

The test system of data set [17] is HCT-116. The data set is described as follows: Anticancer activity in MTAP-null human HCT116 cells xenografted mouse model assessed as tumor growth inhibition at 10 mg/kg, po qd treated for 38 days relative to control. Particulars: HCT-116, po, 912 h, time 38 day, read-out: TGI. The data set is classed as functional.
Data set [18] relates to HCT-116. Put plainly: cells. The conditions noted are these: Homo sapiens, HCT-116, 96 h.
The nature of another data set: cells. Particulars: Homo sapiens, HCT-116, 72 h.

Usually solubility stands for the concentration that dissolves in the medium under given conditions. One may read the fraction unbound as free concentration divided by total concentration. Usually bioavailability stands for the share of a dose that reaches the circulation, judged against a reference dose that is usually intravenous. A word on the IC50: it is the concentration needed to halve the response being measured.

Molecules are shown by their SMILES. Where only a bound is given, the exact number is not on record here.

T2 sequence (P33261 whole entry): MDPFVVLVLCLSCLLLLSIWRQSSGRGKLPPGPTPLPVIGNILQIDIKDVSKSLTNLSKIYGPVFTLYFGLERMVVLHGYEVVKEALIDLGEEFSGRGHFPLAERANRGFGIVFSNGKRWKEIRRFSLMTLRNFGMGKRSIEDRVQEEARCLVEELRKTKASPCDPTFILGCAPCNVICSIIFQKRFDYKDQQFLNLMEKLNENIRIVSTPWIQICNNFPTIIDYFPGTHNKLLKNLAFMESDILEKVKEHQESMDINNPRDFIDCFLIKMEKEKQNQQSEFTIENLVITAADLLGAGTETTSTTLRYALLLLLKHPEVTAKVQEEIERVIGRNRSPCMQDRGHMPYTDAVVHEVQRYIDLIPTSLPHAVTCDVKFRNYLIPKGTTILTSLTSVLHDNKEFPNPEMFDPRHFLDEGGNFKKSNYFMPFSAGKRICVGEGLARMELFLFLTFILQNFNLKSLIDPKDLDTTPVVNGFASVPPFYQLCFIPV
T3 sequence (P10635 whole entry): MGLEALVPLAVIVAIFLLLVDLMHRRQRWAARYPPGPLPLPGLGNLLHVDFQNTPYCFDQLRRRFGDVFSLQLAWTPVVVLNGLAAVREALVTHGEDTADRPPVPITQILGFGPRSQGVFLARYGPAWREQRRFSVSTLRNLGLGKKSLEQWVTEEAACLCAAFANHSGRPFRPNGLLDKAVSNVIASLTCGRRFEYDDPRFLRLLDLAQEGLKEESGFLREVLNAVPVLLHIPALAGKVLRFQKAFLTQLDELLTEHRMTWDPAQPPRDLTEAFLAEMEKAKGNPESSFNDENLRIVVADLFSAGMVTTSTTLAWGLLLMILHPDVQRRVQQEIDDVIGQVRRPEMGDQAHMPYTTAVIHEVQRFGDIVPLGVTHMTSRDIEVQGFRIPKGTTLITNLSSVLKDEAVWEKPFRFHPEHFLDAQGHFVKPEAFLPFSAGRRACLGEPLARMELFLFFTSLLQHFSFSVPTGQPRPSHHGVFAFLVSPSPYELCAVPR
Cytochrome P450 3A4, sequence (P08684 whole entry): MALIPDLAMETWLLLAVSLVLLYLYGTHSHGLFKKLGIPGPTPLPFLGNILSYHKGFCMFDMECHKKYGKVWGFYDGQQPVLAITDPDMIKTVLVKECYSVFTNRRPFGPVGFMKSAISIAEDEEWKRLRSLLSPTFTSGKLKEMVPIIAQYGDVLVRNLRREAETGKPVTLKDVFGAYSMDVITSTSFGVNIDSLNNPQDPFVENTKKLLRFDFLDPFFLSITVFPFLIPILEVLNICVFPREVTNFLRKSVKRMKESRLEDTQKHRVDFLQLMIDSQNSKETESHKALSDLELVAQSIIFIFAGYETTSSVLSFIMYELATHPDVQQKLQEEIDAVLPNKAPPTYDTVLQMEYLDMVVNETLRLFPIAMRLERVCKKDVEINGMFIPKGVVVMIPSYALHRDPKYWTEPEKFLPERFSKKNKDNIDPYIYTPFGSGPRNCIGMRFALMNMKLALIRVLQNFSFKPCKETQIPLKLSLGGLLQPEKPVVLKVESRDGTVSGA
Cytochrome P450 2C9, sequence (P11712 whole entry): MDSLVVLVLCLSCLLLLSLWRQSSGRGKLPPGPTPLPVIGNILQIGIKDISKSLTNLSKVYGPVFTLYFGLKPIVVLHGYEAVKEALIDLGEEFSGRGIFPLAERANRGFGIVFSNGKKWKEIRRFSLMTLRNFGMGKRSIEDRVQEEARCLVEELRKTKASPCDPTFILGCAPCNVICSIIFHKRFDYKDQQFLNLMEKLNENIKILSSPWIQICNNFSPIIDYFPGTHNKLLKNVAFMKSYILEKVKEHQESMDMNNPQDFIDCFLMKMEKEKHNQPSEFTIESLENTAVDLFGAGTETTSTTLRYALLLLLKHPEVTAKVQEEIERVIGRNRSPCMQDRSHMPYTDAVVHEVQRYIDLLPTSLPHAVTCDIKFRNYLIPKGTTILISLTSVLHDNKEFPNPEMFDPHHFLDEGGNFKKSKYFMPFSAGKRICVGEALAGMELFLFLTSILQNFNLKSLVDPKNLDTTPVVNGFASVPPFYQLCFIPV

For the compound `COc1ccc(-c2c(Nc3ccccn3)[nH]c3c(C4=CCCCC4)c(-c4ccccc4)nn3c2=O)cc1`, the values for the solubility in [1] and in [2] were less than 0.5 µM and less than 0.1 µM, respectively. Moreover, the fraction unbound amounted to 0.011 in [3], 0.016 in [4] and 0.0028 in data set [5]. The compound further displayed a bioavailability in [6] of 31%. Moreover, the IC50 was 2.1 µM in data set [7]; greater than 10 µM at Cytochrome P450 3A4; greater than 10 µM at Cytochrome P450 2C19 [8]; greater than 10 µM on Cytochrome P450 2D6 [9]; 0.257 µM with HCT-116 [18]; 20 µM in the data set “cells”. The INH on Cytochrome P450 2B6 is greater than 3.6 µM; on Cytochrome P450 2C9, greater than 50 µM; on Cytochrome P450 2C19 [10] it was greater than 50 µM; on Cytochrome P450 2D6 [11] it was greater than 50 µM. Also, the results for the inhibition in vivo at 30 mg/kg in the data set on KP-4 [12] and with KP-4 [14] were 48% and 44.7%, respectively. Further, the values for the inhibition in vivo at 10 mg/kg in the data set on KP-4 [13] and in the data set on HCT-116 [17] were 33.4% and 75%, respectively. The inhibition in vivo at 200 mg/kg with KP-4 [15] was 81.1%. Also, the Activity entry in data set [16] was “Non-Toxic”.
